Bioassay records: PubChem BioAssay, The Scripps Research Institute Molecular Screening Center
CHO parental Ca – counter-screen: ATP calcium response change in parental CHO cells | parental CHO-K1, ATP-induced calcium, Fluo-8 fluorescence | inhibition, % at 5.6 µM | 330,000 compounds, 0.63% hits | AID 463079;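 active means inhibition above that plate's mean sample inhibition plus 3 SD, cut at about 26% in these data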;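 further: 0% = ATP-challenged DMSO wells and 100% = DMSO wells without ATP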
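test system = CHO parental line | reagent = ATP stimulus | measured by = intracellular calcium via Fluo-8 no-wash fluorescent dye | control set = ATP and no-ATP DMSO wells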
GPR7 antagonist – antagonists of human GPR7 (neuropeptides B/W receptor 1); inhibition, % at 4.4 µM; GPR7-expressing cells, fluorescence antagonist assay; AID 1861; 290,000 compounds, 1.1% hits; P48145; in the data active means inhibition above about 16%, passing the limit was not always enough;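 further: cells stimulated with the agonist NPW; 0% = agonist with vehicle and 100% = vehicle without agonist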
OX1R antag-1 – human HCRTR1 antagonism; O43613; CHO/OX1R cells, Fluo-8 calcium fluorescence, orexin A; inhibition, % at 5 µM; 330,000 compounds, 0.43% hits; AID 434989;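 active means inhibition above its plate's threshold, mean inhibition of all tested compounds on the plate plus 3 SD, cut at about 37% in these data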;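 further: 0% = orexin A challenge wells and 100% = SB-334867-A antagonist wells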
Target sequence (O43613 whole entry, looked up): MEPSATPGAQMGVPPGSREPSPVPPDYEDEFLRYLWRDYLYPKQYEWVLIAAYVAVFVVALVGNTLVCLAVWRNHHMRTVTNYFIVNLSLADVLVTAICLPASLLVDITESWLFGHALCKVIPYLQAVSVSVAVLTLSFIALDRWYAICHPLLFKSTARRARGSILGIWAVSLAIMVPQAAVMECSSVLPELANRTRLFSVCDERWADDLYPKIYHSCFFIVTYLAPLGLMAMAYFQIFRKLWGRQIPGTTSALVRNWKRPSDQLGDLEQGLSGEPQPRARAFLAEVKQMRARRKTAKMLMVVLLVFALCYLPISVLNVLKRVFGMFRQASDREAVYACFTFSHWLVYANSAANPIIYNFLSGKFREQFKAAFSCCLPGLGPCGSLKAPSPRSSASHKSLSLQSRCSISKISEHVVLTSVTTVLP
TAAR1 antagonist – antagonists of human TAAR1; CHO RD-HGA16 TAAR1, Fluo-8 calcium fluorescence, antagonist; Q96RJ0; 360,000 compounds, 1.5% hits; inhibition, % at 3 µM; AID 624466;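 active means inhibition above a per-plate cutoff, the mean inhibition of test compounds on that plate plus 3 SD, cut at about 49% in these data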;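 further: 0% = DMSO plus EC80 beta-PEA response and 100% = DMSO alone without agonist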
Target sequence (Q96RJ0 whole entry, looked up): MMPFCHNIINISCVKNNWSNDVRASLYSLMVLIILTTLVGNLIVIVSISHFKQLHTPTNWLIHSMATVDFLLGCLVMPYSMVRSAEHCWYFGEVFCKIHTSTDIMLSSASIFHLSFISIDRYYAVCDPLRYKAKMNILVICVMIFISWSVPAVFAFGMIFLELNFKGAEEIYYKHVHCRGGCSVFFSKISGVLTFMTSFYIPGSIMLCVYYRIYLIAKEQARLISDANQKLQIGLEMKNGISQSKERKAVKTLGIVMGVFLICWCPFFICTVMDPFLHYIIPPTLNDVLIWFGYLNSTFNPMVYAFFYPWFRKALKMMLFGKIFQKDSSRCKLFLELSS
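Test system: RD-HGA16 CHO cells with stable hTAAR1 and Gα16 / Probe or stimulus: EC80 β-phenethylamine stimulus / Times: seeding 17-24 h prior, 75-min 37 °C, 30-min RT dye loading / Detection: Fluo-8 calcium-sensitive fluorescence / Read-out basis: % inhibition scaled between DMSO and EC80 PEA controls / Repeats: singlicate, one well per test compound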
TAAR1 agonist – agonists of human TAAR1; activation, % at 3 µM; 360,000 compounds, 0.99% hits; CHO RD-HGA16 TAAR1, Fluo-8 calcium fluorescence; vehicle wells 0%, saturating PEA agonist 100%; AID 624467;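 active means activation above the mean activation of all test compounds in the run plus 3 SD, cut at about 38% in these data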
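test system = CHO RD-HGA16 cells carrying human TAAR1 plus Gα16 | schedule = 17-24 h seeding, 75 min 37 °C dye, 30 min RT | compound dosing = 3 µM single concentration | control set = DMSO and PEA EC100 | replicates = n 1 | signal = Fluo-8 fluorescence, 5 s baseline then 140 s kinetic read | measure = percent activation vs PEA EC100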
OX1R antag-2 – blocks the human orexin 1 receptor. 330,000 compounds, 1.8% hits. inhibition, % at 6.6 µM. O43613. OX1R-expressing cells, FRET antagonist read-out; in the data active means inhibition mostly above about 38%, no sharp cut-off; inactive means mostly below about 40%;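 further: 0% = agonist challenge alone and 100% = reference antagonist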
TAAR1 ag confirm – human TAAR1 agonism, confirmed; shares compounds with TAAR1 agonist; CHO RD-HGA16 TAAR1, Fluo-8 calcium fluorescence; scaled: DMSO 0%, maximal phenethylamine 100%; activation, % at 3 µM; 2,400 compounds, 82% hits;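 active means activation above a cutoff set at the run's mean compound activation plus 3 SD, cut at about 39% in these data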
Ga16 nonsel ag – nonselective agonist in parental cells, TAAR1 agonist counter-screen; shares compounds with TAAR1 agonist; CHO-Ga16 parental, Fluo-8 calcium fluorescence; normalized to maximal ATP response, DMSO zero; activation, % at 3 µM; 2,400 compounds, 50% hits; AID 651787;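 active means activation above the run cutoff, the mean activation over all tested wells plus 3 SD, cut at about 12% in these data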;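 further: 0% = DMSO wells and 100% = maximal ATP response on the peak over basal ratio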
TAAR1 desensitize – TAAR1 response desensitization, agonist counter-screen. AID 651951. CHO RD-HGA16 hTAAR1, Fluo-8 calcium, beta-PEA response inhibition. inhibition, % at 3 µM. 2,400 compounds, 46% hits. shares compounds with TAAR1 agonist;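 active means inhibition above the run cutoff, the mean inhibition of all test compounds plus 3 SD, cut at about 49% in these data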;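 further: beta-PEA stimulus applied at its EC80; loss of beta-PEA calcium signal after compound pretreatment read as receptor desensitization; 0% = DMSO with beta-PEA at EC80 and 100% = DMSO alone without agonist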
Ga16 antag count – counter-screen for TAAR1 agonists: nonselective Ga16 antagonists; CHO-Ga16 ATP-induced calcium, Fluo-8 fluorescence; shares compounds with TAAR1 agonist; inhibition, % at 3 µM; 2,400 compounds, 39% hits;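 active means inhibition above the plate's mean compound inhibition plus 3 SD, computed per plate, cut at about 22% in these data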;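 further: 0% = EC80 ATP with DMSO and 100% = DMSO wells without ATP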
* hit, by the source's call; nt = no result shown. In the library only some 4.5% were active in any assay of this set; here they are far more common.

SMILES	CHO parental Ca	GPR7 antagonist	OX1R antag-1	TAAR1 antagonist	TAAR1 agonist	OX1R antag-2	TAAR1 ag confirm	Ga16 nonsel ag	TAAR1 desensitize	Ga16 antag count
COc1ccc(Nc2nc(N3CCCC3)c3ccccc3n2)cc1	-2	2	1	48	67*	30	89*	9	86*	19
CC(C)c1cc(C(=O)NCCc2cccs2)c(N)s1	nt	nt	nt	nt	nt	nt	nt	3	nt	10
O=C(NCc1ccco1)/C(=C/c1ccc(Br)cc1)NC(=O)c1ccco1	-1	16	-6	-7	-1	18	nt	nt	nt	nt
COc1ccc(S(=O)(=O)n2nc(OC(=O)c3cccs3)cc2N)cc1	-2	-1	-12	-6	53*	44	20	5	6	14
N#Cc1ccc(Nc2nc(NCc3ccccc3)nc3ccsc23)cc1	nt	nt	nt	28	3	nt	nt	nt	nt	nt
CCOc1ccc(N2C(=O)CN(O)C=C3N=c4ccccc4=C32)cc1	-5	14	-20	nt	nt	8	nt	nt	nt	nt
Cc1nn(C)c(Cl)c1/C=N/OC(=O)c1ccc(F)cc1	14	-14	-35	11	88*	13	3	2	3	10
CCC(=O)Nc1ccc(C(=O)Nc2ccc(Br)cc2F)cc1	2	-13	7	83*	75*	5	14	3	11	13
OC(c1ccccc1)(c1ccccc1)C1CCN(CCCOc2ccc(C(F)(F)F)cc2)CC1	nt	nt	nt	38	43*	nt	9	19*	17	38*
NS(=O)(=O)c1ccc(CCNC(=O)CNCCc2ccccc2)cc1	-6	-15	2	18	71*	-9	90*	1	70*	4
CCCc1[nH]n(-c2nc3ccccc3s2)c(=O)c1C=NCC(C)C	-27	14	-31	-4	7	1	nt	nt	nt	nt
CCN(CC)c1ccc(/C=C2\C(=O)c3ccc(C(=O)O)cc3C2=O)cc1	51*	7	87*	86*	125*	27	144*	163*	89*	92*
CCCCc1ccc(NC(=O)C2CCN(S(C)(=O)=O)CC2)cc1	-6	-9	-15	26	57*	3	-1	1	1	11
S=C1SCN(CCc2ccccc2)CN1CCc1ccccc1	nt	nt	nt	86*	82*	nt	90*	5	92*	15
c1ccc(CC2=NCCN2)cc1	3	-10	-3	63*	75*	9	92*	0	76*	6
O=C(Nc1ccc(N2CCCCC2)cc1)c1ccc(F)cc1	11	-12	-10	85*	98*	13	53*	13*	18	18
COc1ccc(CC(N)c2csc(NC(=O)Nc3cccc(C(F)(F)F)c3)n2)cc1 (stereo not drawn)	nt	nt	nt	65*	85*	nt	80*	42*	65*	54*
O=C(Nc1cccc(NC(=O)c2ccc(F)cc2)c1)c1ccc(F)cc1	-4	-12	-16	31	47*	-9	2	2	0	4
C[n+]1c2cc(N)ccc2cc2ccc(N)cc21	nt	nt	nt	15	82*	nt	103*	123*	24	42*
O=C(C[C@@H]1C=C[C@H](NS(=O)(=O)c2ccccc2F)[C@@H](CO)O1)NCCCN1CCOCC1	nt	nt	nt	-23	3	nt	nt	nt	nt	nt
COc1ccccc1CNC(=O)C[C@H]1CC[C@@H]2[C@H](COC[C@H](O)CN2Cc2ccc3c(c2)OCO3)O1	nt	nt	nt	-14	2	nt	nt	nt	nt	nt
Cc1ccccc1CN1[C@@H](C)[C@H](c2ccccc2)Oc2cccc(N3CCCC3)c2S1(=O)=O	nt	nt	nt	-40	1	nt	nt	nt	nt	nt
O=C1c2cccc3c(O)ccc(c23)C(=O)N1c1ccc(Cl)cc1	69*	27	85*	59*	235*	19	129*	121*	75*	70*
COc1cc(NC(=O)CNC(=O)Cn2cnc3sc(C)c(C)c3c2=O)cc(OC)c1OC	nt	nt	nt	14	0	nt	nt	nt	nt	nt
Cc1ccc(O)c(C(=O)c2cc(C#N)c(=O)n(-c3c(C)n(C)n(-c4ccccc4)c3=O)c2)c1	-9	-1	-28	28	15	16	nt	nt	nt	nt
SMILES	CHO parental Ca	GPR7 antagonist	OX1R antag-1	TAAR1 antagonist	TAAR1 agonist	OX1R antag-2	TAAR1 ag confirm	Ga16 nonsel ag	TAAR1 desensitize	Ga16 antag count
O=C(NC(=S)Nc1ccc(-c2ccccc2)cc1)c1ccccc1	nt	nt	nt	-16	2	nt	nt	nt	nt	nt
CCN(CC)S(=O)(=O)c1ccc2[nH]cc(C(=O)NCCN3CCCCCC3)c(=O)c2c1	-8	-3	14	6	9	15	nt	nt	nt	nt
O=C(NC1CCCc2ccccc21)c1ccccc1 (stereo not drawn)	-10	2	-21	-14	-1	9	nt	nt	nt	nt
O=C(Cc1c[nH]c2ccccc12)Nc1ccc(Nc2cccnc2)c(-c2ccc(Oc3ccccc3)cc2)c1	nt	nt	nt	30	2	nt	nt	nt	nt	nt
Cc1ccc2[nH]c(=O)c(CN(CCc3ccccc3)C(c3nnnn3Cc3ccco3)C(C)C)cc2c1 (stereo not drawn)	-4	-13	-29	3	71*	25	62*	0	18	6
CCOc1ccc(CCN2C(=O)C(=O)N([C@@H](Cc3ccccc3)CN3CCC[C@H]3CN3C(=O)C(=O)NC[C@@H]3Cc3ccccc3)C[C@@H]2Cc2ccc(O)cc2)cc1	nt	nt	nt	-13	0	nt	nt	nt	nt	nt
BrC(=C\c1ccccc1)/C=N/n1cnnc1	nt	-11	nt	18	98*	nt	38*	37*	18	19
Cc1ccc2cc(/C=N/NC(=O)CN3CCCCC3)c(Cl)nc2c1	-30	-5	-33	29	0	65	nt	nt	nt	nt
CN(C(=O)Nc1ccccc1)C1CCS(=O)(=O)C1 (stereo not drawn)	-2	-2	-5	-9	12	5	nt	nt	nt	nt
Nc1[nH]c(C(=O)c2ccccc2)c(-c2ccccc2Br)c1C(=O)c1cccs1	nt	nt	nt	17	-1	nt	nt	nt	nt	nt
CN(C(=S)Nc1ccc(SC(F)F)cc1)C(c1ccccc1)c1ccccc1	4	3	-21	-12	-1	0	nt	nt	nt	nt
COC(=O)c1cc2c(c3c4ccccc4n(S(=O)(=O)c4ccccc4)c13)C(=O)N(Cc1ccco1)C2	nt	nt	nt	3	0	nt	nt	nt	nt	nt
CC(C)c1ccc(NC(=O)[C@@H](C)NC(=O)[C@@H]2Cc3ccccc3CN2)cc1	-28	-1	-30	-4	78*	12	31	12*	-9	4
